Blank lines part the entries; values can stand above or below the compound they belong to. Active and inactive are the calls of the source.
Tests used:
[1] = target: T1, CDC7/DBF4 (Cell division cycle 7-related protein kinase/Activator of S phase kinase) (Homo sapiens, UniProt O00311); assay: Inhibition of Cdc7/Dbf4 (unknown origin) using 0.333 uM of ATP as substrate by AlphaScreen assay; type: protein-complex assay
[2] = target: Casein kinase I isoform alpha (Homo sapiens, UniProt P48729); assay: Inhibition of CK1alpha (unknown origin) by TR-FRET assay
Casein kinase I isoform alpha, sequence (P48729 whole entry, canonical isoform): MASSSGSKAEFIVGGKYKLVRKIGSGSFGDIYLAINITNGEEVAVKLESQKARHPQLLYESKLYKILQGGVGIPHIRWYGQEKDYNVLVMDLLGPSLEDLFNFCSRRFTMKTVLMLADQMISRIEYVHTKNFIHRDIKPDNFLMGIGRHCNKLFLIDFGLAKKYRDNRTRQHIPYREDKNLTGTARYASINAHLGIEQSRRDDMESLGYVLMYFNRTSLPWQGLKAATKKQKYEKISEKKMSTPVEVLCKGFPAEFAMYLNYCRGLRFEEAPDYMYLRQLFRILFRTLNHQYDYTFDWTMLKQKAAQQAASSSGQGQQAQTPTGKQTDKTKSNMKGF
Outline: (§1)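 CK1 isoform inhibition measured in Lance TR-FRET kinase assays, reported as IC50.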

[3] = target: T1, CDC7/DBF4 (Cell division cycle 7-related protein kinase/Activator of S phase kinase); assay: Inhibition of Cdc7/Dbf4 (unknown origin) using 18 uM of ATP as substrate by AlphaScreen assay; type: protein-complex assay
[4] = Terminal half life in Sprague-Dawley rat at 5 mg/kg, po; type: ADME, organism-based; set-up: dose 5 mg/kg, route oral; settings: in vivo, read-out: beta t1/2 (converted)
Outline: (§2)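 Male Sprague-Dawley rats given 5 mg/kg orally in 2% HPMC, 1% Tween80, pH2 (an iv arm received 2 mg/kg in DMSO). Plasma was sampled from 0.25 to 24 h and analyzed by LC/MS.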

[5] = Oral bioavailability in Sprague-Dawley rat at 5 mg/kg; type: ADME, organism-based; settings: in vivo; outline: as §2
[6] = AUC (0 to t) in Sprague-Dawley rat at 2 mg/kg, iv; type: ADME, organism-based; set-up: dose 2 mg/kg, route intravenous; settings: plasma
[7] = target: T1, CDC7/DBF4 (Cell division cycle 7-related protein kinase/Activator of S phase kinase); assay: Inhibition of Cdc7/Dbf4 (unknown origin) using 6 uM of ATP as substrate by AlphaScreen assay; type: protein-complex assay
[8] = target: CDK9/cyclin T1 (Homo sapiens, UniProt P50750); assay: Inhibition of CDK9/Cyclin-T1 (unknown origin) by homogeneous time-resolved fluorescence assay; type: protein-complex assay
CDK9/cyclin T1, sequence (O60563 whole entry): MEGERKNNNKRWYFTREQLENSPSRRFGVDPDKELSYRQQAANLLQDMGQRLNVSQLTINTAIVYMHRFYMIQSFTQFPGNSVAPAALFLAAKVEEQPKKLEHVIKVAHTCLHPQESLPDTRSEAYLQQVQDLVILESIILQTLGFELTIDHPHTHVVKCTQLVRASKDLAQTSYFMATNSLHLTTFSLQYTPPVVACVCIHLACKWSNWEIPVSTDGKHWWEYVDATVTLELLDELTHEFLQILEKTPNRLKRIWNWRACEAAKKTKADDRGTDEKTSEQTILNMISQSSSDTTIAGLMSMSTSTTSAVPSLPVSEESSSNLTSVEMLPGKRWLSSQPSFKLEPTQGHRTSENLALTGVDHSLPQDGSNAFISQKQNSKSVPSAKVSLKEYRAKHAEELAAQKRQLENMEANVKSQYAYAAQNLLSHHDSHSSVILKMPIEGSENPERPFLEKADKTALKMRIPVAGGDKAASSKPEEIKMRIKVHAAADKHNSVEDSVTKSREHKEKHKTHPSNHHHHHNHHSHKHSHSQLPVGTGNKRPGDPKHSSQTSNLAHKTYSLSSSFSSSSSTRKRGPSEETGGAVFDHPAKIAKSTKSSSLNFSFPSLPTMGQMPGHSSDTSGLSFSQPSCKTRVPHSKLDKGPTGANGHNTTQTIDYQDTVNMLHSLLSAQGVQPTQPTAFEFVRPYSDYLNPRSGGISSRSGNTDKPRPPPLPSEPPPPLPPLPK
CDK9/cyclin T1, sequence (P50750 whole entry): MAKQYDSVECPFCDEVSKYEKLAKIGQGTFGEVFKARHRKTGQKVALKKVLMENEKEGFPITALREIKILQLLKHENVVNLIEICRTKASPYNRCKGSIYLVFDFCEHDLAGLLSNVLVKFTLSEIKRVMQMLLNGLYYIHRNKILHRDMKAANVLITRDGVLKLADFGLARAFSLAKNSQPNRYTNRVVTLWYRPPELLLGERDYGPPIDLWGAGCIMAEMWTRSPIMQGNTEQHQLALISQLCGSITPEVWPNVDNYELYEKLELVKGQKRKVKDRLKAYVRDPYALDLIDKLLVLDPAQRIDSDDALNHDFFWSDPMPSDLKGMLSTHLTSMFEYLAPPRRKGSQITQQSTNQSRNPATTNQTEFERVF
Outline: (§3)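 Counter-screens by HTRF kinase assays: CDK1/Cyclin B and CDK4/Cyclin D1 in HTRF format, CDK9/Cyclin T1 with a 4eBP1 ULight substrate, and the CK2 tetramer with a TopoII ULight substrate.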

[9] = system: HCT-116; assay: Inhibition of DNA synthesis in human HCT116 cells after 2 days by BrdU incorporation assay; type: functional, cell-based; settings: HCT-116, 48 h
[10] = system: HCT-116; assay: Cell cycle arrest in human HCT116 cells assessed as DNA accumulation at S/G2/M phase at 0.31 to 10 uM after 3 days using propidium iodide/RNase staining by flow cytometry; type: functional, cell-based
Outline: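 HCT-116 cells exposed to inhibitor for 3 d at the indicated concentrations. Cells harvested with Cell Stripper buffer, fixed in 70% ethanol, stained with propidium iodide/RNase, and DNA content analysed by flow cytometry.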

[11] = system: HCT-116; assay: Cytotoxicity against human HCT116 cells assessed as cell viability after 2 days by Cell Titer-glo assay; type: functional, cell-based; settings: HCT-116, 48 h
[12] = target: T1, CDC7/DBF4 (Cell division cycle 7-related protein kinase/Activator of S phase kinase); assay: Inhibition of Cdc7/Dbf4 (unknown origin) using 0.667 uM of ATP as substrate by AlphaScreen assay; type: protein-complex assay
[13] = target: T2, CDC7/DBF4 (Cell division cycle 7-related protein kinase/Activator of S phase kinase) (Homo sapiens) (UniProt Q9UBU7+O00311); assay: Inhibition of Cdc7/Dbf4 in human HCT116 cells assessed as reduction of MCM2 phosphorylation after 14 hrs; type: cell-based; settings: HCT-116
T2 sequence (O00311 whole entry, looked up): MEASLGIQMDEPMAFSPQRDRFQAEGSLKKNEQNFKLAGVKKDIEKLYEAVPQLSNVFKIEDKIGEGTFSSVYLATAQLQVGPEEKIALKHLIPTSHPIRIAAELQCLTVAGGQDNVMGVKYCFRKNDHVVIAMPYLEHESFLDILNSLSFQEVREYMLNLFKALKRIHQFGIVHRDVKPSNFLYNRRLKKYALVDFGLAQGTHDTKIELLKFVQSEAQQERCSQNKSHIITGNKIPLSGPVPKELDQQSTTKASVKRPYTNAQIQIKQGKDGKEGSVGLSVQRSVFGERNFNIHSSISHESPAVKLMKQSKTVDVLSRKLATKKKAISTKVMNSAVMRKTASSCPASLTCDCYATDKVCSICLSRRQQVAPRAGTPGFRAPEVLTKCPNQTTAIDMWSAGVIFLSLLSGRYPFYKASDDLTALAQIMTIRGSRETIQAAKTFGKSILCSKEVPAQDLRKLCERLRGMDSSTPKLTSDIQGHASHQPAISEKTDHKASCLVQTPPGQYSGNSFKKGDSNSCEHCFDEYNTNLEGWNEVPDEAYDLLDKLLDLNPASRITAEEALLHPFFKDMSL
T2 sequence (Q9UBU7 whole entry, looked up): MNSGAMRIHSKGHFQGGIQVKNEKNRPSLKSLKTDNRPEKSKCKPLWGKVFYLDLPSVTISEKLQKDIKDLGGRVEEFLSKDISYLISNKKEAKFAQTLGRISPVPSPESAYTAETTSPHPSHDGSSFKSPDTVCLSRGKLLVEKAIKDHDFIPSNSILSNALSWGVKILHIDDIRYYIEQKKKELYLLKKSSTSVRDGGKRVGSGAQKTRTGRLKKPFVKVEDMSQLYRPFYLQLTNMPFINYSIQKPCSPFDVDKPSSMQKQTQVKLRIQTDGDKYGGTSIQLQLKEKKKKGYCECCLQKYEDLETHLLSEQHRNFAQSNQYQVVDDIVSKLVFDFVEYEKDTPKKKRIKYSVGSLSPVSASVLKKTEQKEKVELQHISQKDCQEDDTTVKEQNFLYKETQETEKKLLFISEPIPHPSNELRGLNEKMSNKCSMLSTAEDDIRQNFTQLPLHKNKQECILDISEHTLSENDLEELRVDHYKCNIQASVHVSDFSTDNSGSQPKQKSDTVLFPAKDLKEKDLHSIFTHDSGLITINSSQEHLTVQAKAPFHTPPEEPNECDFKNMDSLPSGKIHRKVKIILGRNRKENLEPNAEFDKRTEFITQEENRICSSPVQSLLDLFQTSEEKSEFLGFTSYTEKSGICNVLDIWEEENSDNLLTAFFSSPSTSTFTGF
Outline: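 HCT-116 cells were exposed to inhibitor across a 22-point dose response for 14 h. They were then immunostained for phospho-serine MCM2 using an Alexa Fluor 488 secondary, with a Hoechst nuclear counterstain. The percentage of cells with phospho-MCM2 signal above a threshold was scored by high-content imaging, and IC50 values were derived from that.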

[14] = target: Cyclin-dependent kinase 1/cyclin B1 (Homo sapiens, UniProt P06493); assay: Inhibition of CDK1/Cyclin-B (unknown origin) by homogeneous time-resolved fluorescence assay; type: protein-complex assay; outline: as §3
Cyclin-dependent kinase 1/cyclin B1, sequence (P06493 whole entry): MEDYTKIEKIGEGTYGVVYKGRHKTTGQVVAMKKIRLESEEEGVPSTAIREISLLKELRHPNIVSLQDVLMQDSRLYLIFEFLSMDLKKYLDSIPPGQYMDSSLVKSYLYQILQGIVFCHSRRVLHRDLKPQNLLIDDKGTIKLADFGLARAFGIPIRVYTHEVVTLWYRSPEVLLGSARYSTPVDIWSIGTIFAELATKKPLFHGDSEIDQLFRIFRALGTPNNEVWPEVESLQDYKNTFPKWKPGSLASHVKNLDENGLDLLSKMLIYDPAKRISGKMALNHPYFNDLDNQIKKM
Cyclin-dependent kinase 1/cyclin B1, sequence (P14635 whole entry, further chain): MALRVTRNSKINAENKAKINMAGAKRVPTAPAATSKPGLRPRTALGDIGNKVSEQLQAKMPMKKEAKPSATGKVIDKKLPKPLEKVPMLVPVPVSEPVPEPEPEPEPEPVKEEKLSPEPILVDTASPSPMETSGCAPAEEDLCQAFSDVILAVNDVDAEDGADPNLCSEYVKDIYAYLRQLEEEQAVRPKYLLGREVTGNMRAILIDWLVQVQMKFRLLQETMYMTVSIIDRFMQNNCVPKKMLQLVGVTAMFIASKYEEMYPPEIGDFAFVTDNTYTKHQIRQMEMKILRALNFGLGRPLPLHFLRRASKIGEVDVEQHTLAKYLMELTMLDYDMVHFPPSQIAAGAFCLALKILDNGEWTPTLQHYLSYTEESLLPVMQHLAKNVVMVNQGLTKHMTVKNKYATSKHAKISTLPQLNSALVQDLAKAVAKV

[15] = system: Mus musculus; assay: Inhibition of Cdc7/Dbf4 in NCR nude mouse xenografted with human HCT116 cells assessed as reduction of phosphorylated MCM2 level in tumor at 50 mg/kg, iv after 3 hrs; type: functional; settings: HCT-116, 3 h
Outline: (§4)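 Female athymic NCR/nu mice, 4–6 weeks old, bearing subcutaneous HCT-116 xenografts (5 × 10^6 cells in Matrigel) grown to about 250 mm3. Single iv dose formulated in 20% HPbCD, 1% HPMC, 1% PluronicF68, pH7 at 10 mg/ml; three mice per group. Tumors were homogenized in Tris lysis buffer with protease and phosphatase inhibitors. MSD capture with total MCM2 antibody, then phospho-Ser53 or total MCM2 detection by chemiluminescence; inhibition taken from the phospho/total ratio.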

[16] = Tmax in Sprague-Dawley rat at 5 mg/kg, po; type: ADME, organism-based; set-up: dose 5 mg/kg, route oral; settings: in vivo; outline: as §2
[17] = target: Casein kinase I isoform delta (Homo sapiens, UniProt P48730); assay: Inhibition of CK1delta (unknown origin) by TR-FRET assay; outline: as §1
Casein kinase I isoform delta, sequence (P48730 whole entry, canonical isoform): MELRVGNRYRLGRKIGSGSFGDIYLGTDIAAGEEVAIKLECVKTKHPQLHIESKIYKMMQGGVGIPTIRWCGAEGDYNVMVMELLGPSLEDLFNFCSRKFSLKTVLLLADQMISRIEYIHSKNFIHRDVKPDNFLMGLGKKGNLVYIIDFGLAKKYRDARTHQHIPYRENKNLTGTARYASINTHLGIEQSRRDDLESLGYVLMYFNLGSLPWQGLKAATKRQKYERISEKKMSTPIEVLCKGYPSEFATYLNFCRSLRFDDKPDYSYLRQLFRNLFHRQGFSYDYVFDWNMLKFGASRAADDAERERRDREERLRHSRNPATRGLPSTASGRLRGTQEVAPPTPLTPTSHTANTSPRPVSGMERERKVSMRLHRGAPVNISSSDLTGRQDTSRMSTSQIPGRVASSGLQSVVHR

[18] = Volume of distribution at steady state in Sprague-Dawley rat at 2 mg/kg, iv; type: ADME, organism-based; set-up: dose 2 mg/kg, route intravenous; settings: in vivo, read-out: Vdss
[19] = Clearance in Sprague-Dawley rat at 2 mg/kg, iv; type: ADME, organism-based; set-up: dose 2 mg/kg, route intravenous; settings: in vivo
[20] = AUC (0 to infinity) in Sprague-Dawley rat at 2 mg/kg, iv; type: ADME, organism-based; set-up: time infinity, dose 2 mg/kg, route intravenous; settings: plasma
[21] = Apparent oral clearance in Sprague-Dawley rat at 5 mg/kg, po; type: ADME, organism-based; set-up: dose 5 mg/kg, route oral; settings: in vivo
[22] = system: Mus musculus; assay: Inhibition of Cdc7/Dbf4 in NCR nude mouse xenografted with human HCT116 cells assessed as reduction of phosphorylated MCM2 level in tumor at 150 mg/kg, iv after 6 hrs; type: functional; settings: HCT-116, 6 h; outline: as §4
[23] = system: Plasma; assay: Unbound plasma concentration in NCR nude mouse xenografted with human HCT116 cells at 150 mg/kg, iv after 1 hr; type: ADME, organism-based, HCT-116; set-up: dose 150 mg/kg, route intravenous; settings: in vivo
Outline: (§5)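 HCT-116 xenograft NCR/nu mice (three per group) were given a single iv dose in 20% HPbCD, 1% HPMC, 1% PluronicF68, pH7 at 10 mg/ml. Plasma collected at the time points was measured by LC/MS. Values were converted to unbound concentrations using percent plasma protein binding in mouse serum.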

[24] = system: Plasma; assay: Unbound plasma concentration in NCR nude mouse xenografted with human HCT116 cells at 150 mg/kg, iv after 6 hrs; type: ADME, organism-based, HCT-116; set-up: dose 150 mg/kg, route intravenous; settings: in vivo; outline: as §5
[25] = system: Mus musculus; assay: Inhibition of Cdc7/Dbf4 in NCR nude mouse xenografted with human HCT116 cells assessed as reduction of phosphorylated MCM2 level in tumor at 50 mg/kg, iv after 6 hrs; type: functional; settings: HCT-116, 6 h; outline: as §4
[26] = target: T2, CDC7/DBF4 (Cell division cycle 7-related protein kinase/Activator of S phase kinase) (Homo sapiens); assay: Ratio of IC50 for Cdc7/Dbf4 in human HCT116 cells to IC50 for Cdc7/Dbf4 (unknown origin); type: cell-based; settings: HCT-116
[27] = target: T1, CDC7/DBF4 (Cell division cycle 7-related protein kinase/Activator of S phase kinase); assay: Inhibition of Cdc7/Dbf4 (unknown origin) using 0.023 uM of ATP as substrate by AlphaScreen assay; type: protein-complex assay
Outline: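 AlphaScreen with 6 nM Cdc7/Dbf4 and 10 nM biotinylated His/avitag MCM2 (aa1-467) substrate. Phospho-Ser53 MCM2 detected with antibody-bound Protein A acceptor and streptavidin donor beads. Rates fitted by Michaelis–Menten and double-reciprocal plots.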

[28] = target: T1, CDC7/DBF4 (Cell division cycle 7-related protein kinase/Activator of S phase kinase); assay: Inhibition of Cdc7/Dbf4 (unknown origin) using 0.75 uM of ATP as substrate by AlphaScreen assay; type: protein-complex assay
Outline: (§6)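 Mechanism-of-action AlphaScreen run with 6 nM Cdc7/Dbf4 and 10 nM biotinylated MCM2 substrate. […] Reaction time was 2 h. Phospho-Ser53 MCM2 was read by antibody-bound acceptor beads with streptavidin donor beads. Rates and Ki were fitted to a competitive inhibition model.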

[29] = target: T1, CDC7/DBF4 (Cell division cycle 7-related protein kinase/Activator of S phase kinase); assay: Inhibition of Cdc7/Dbf4 (unknown origin) using 0.094 uM of ATP as substrate by AlphaScreen assay; type: protein-complex assay; outline: as §6
[30] = target: T1, CDC7/DBF4 (Cell division cycle 7-related protein kinase/Activator of S phase kinase); assay: Inhibition of Cdc7/Dbf4 (unknown origin) using 0.047 uM of ATP as substrate by AlphaScreen assay; type: protein-complex assay; outline: as §6

T1 sequence (Q9UBU7 whole entry, canonical isoform): as the sequence (Q9UBU7 whole entry, looked up) above
T1 sequence (O00311 whole entry, canonical isoform): as the sequence (O00311 whole entry, looked up) above

Compound: NC(=O)c1sc(-c2ccnc(N)n2)nc1-c1ccc(Cl)cc1Cl
- IC50 [1]: 0.02 µM
- IC50 [2]: 0.694 µM
- IC50 [3]: 0.023 µM
- half-life [4]: 3.73 h
- bioavailability [5]: 6.58%
- AUC(0-t) [6]: 0.518 µg·h/mL
- IC50 [7]: 0.013 µM
- IC50 [8]: 0.749 µM
- IC50 [9]: 2.6 µM
- Activity [10]: Active
- IC50 [11]: 4.2 µM
- IC50 [12]: 0.014 µM
- IC90 [13]: 6.37 µM
- IC50 [14]: > 50 µM
- inhibition in vivo at 50 mg/kg [15]: 39%
- Tmax [16]: 2.17 h
- IC50 [17]: 0.084 µM
- Vd [18]: 4.43 L/kg
- clearance [19]: 3.89 L/h/kg
- AUC(0-inf) [20]: 0.521 µg·h/mL
- CL/F [21]: 63.2 L/h/kg
- inhibition in vivo at 150 mg/kg [22]: 31%
- Cp(f) [23]: 5 µM
- Cp(f) [24]: > 1 µM
- inhibition in vivo at 50 mg/kg [25]: 20%

- IC50 [2]: 0.545 µM
- IC50 [8]: 0.729 µM
- IC50 [9]: 6.9 µM
- IC50 [14]: > 50 µM
- IC50 [17]: 0.104 µM
- Ratio IC50 [26]: > 30
Compound: COc1ccc(-c2nc(-c3ccnc(N)n3)sc2C(N)=O)c(Cl)c1
- IC50 [11]: 4.6 µM

- IC50 [27]: 0.3 µM
- IC50 [28]: 0.316 µM
- IC50 [29]: 0.528 µM
- IC50 [30]: 0.405 µM
Compound: CCOC(=O)c1sc(-c2ccncc2)nc1O

Reference: ChEMBL document CHEMBL3259739, “Synthesis and structure-activity relationship of trisubstituted thiazoles as Cdc7 kinase inhibitors” (Eur J Med Chem, 2014)
